From ChEMBL document CHEMBL1128417, “Synthesis and opioid activity of conformationally constrained dynorphin A analogues. 1. Conformational constraint in the "message" sequence” (J Med Chem, 1995)
pIC50, pKi: −log10 of the molar value.

Columns and labels:
Cavia porcellus [1] = species: Cavia porcellus; assay: Relative potency against electrically evoked contractions of the guinea pig ileum(GPI).; format: functional; set-up: reference not given here
[2] = molecular target: Kappa-type opioid receptor (Cavia porcellus, UniProt P41144); assay: Compound was evaluated for binding affinity against Opioid receptor kappa 1 using as the radioligand using competition binding assays.
Cavia porcellus [3] = species: Cavia porcellus; assay: In vitro inhibition of electrically evoked contractions of the guinea pig ileum (GPI); format: functional
In short: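 Guinea pig ileum preparation, electrically stimulated; peptidase inhibitors (10 µM bestatin, 0.3 µM thiorphan) added to the tissue bath 5 min before each experiment. IC50 for inhibition of contractions taken from at least three replicates in tissues from different animals.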

Mu-type opioid receptor = Mu-type opioid receptor (Rattus norvegicus, UniProt P33535); assay: Compound was evaluated for binding affinity against Opioid receptor mu 1 of rat forebrain using [3H]DAMGO as the radioligand using competition binding assays.
[4] = molecular target: Delta-type opioid receptor (Rattus norvegicus, UniProt P33533); assay: Compound was evaluated for binding affinity against delta opioid receptor of rat forebrain using [3H]-DPDPE as the radioligand using competition binding assays.
[5] = molecular target: T1, Opioid receptors; mu & delta (Homo sapiens) (UniProt P41143+P35372); assay: Ki ratio which is the ratio of Ki of k opioid receptor to the Ki of mu opioid receptor to the Ki of delta opioid receptor; 1/2.2/47; format: protein assay
[6] = molecular target: T1, Opioid receptors; mu & delta (Homo sapiens); assay: Ki ratio which is the ratio of Ki of k opioid receptor to the Ki of mu opioid receptor to the Ki of delta opioid receptor; 1.3/1/27; format: protein assay
[7] = molecular target: T1, Opioid receptors; mu & delta (Homo sapiens); assay: Ki ratio which is the ratio of Ki of k opioid receptor to the Ki of mu opioid receptor to the Ki of delta opioid receptor; 1/1.3/92; format: protein assay
[8] = molecular target: T1, Opioid receptors; mu & delta (Homo sapiens); assay: Ki ratio which is the ratio of Ki of k opioid receptor to the Ki of mu opioid receptor to the Ki of delta opioid receptor; 3.6/1/74; format: protein assay

## CC[C@H](C)[C@H](NC(=O)[C@H](CCCN=C(N)N)NC(=O)[C@H](CCCN=C(N)N)NC(=O)[C@H](CCCN=C(N(C)C)N(C)C)NC(=O)[C@H](Cc1ccccc1)NC(=O)CNC(=O)[C@@H](CC(=O)O)NC(=O)[C@@H](N)Cc1ccc(O)cc1)C(=O)N[C@@H](CCCN=C(N)N)C(=O)N1CCC[C@H]1C(=O)N[C@@H](CCCCN)C(=O)N[C@@H](CC(C)C)C(=O)N[C@@H](CCCCN)C(N)=O
Cavia porcellus [1]
  Relative potency: 12
[2]
  pKi: 9.44
Cavia porcellus [3]
  pIC50: 8.75
Mu-type opioid receptor
  pKi: 9.55
[4]
  pKi: 7.85

## CC[C@H](C)[C@H](NC(=O)[C@H](CCCN=C(N)N)NC(=O)[C@H](CCCN=C(N)N)NC(=O)[C@H](CCN=C(N(C)C)N(C)C)NC(=O)[C@H](Cc1ccccc1)NC(=O)CNC(=O)[C@@H](CC(=O)O)NC(=O)[C@@H](N)Cc1ccc(O)cc1)C(=O)N[C@@H](CCCN=C(N)N)C(=O)N1CCC[C@H]1C(=O)N[C@@H](CCCCN)C(=O)N[C@@H](CC(C)C)C(=O)N[C@@H](CCCCN)C(N)=O
Cavia porcellus [1]
  Relative potency: 122
[2]
  pKi: 9.85
Cavia porcellus [3]
  pIC50: 9.74
Mu-type opioid receptor
  pKi: 9.49
[4]
  pKi: 8.12

## CC[C@H](C)[C@H](NC(=O)[C@H](CCCN=C(N)N)NC(=O)[C@H](CCCN=C(N)N)NC(=O)[C@@H]1CNC(=O)C[C@@H](NC(=O)[C@@H](N)Cc2ccc(O)cc2)C(=O)NCC(=O)N[C@@H](Cc2ccccc2)C(=O)N1)C(=O)N[C@@H](CCCN=C(N)N)C(=O)N1CCC[C@@H]1C(=O)N[C@@H](CCCCN)C(=O)N[C@@H](CC(C)C)C(=O)N[C@@H](CCCCN)C(N)=O
[5]
  Ki ratio: kappa/mu/delta

## CC[C@H](C)[C@H](NC(=O)[C@H](CCCN=C(N)N)NC(=O)[C@H](CCCN=C(N)N)NC(=O)[C@H](CN=C(N(C)C)N(C)C)NC(=O)[C@H](Cc1ccccc1)NC(=O)CNC(=O)[C@@H](CC(=O)O)NC(=O)[C@@H](N)Cc1ccc(O)cc1)C(=O)N[C@@H](CCCN=C(N)N)C(=O)N1CCC[C@H]1C(=O)N[C@@H](CCCCN)C(=O)N[C@@H](CC(C)C)C(=O)N[C@@H](CCCCN)C(N)=O
Cavia porcellus [1]
  Relative potency: 48
[2]
  pKi: 9.68
Cavia porcellus [3]
  pIC50: 9.34
[6]
  Ki ratio: mu/kappa/delta
Mu-type opioid receptor
  pKi: 9.80
[4]
  pKi: 8.37

## CC[C@H](C)[C@H](NC(=O)[C@H](CCCN=C(N)N)NC(=O)[C@H](CCCN=C(N)N)NC(=O)[C@@H]1CCNC(=O)C[C@@H](NC(=O)[C@@H](N)Cc2ccc(O)cc2)C(=O)NCC(=O)N[C@@H](Cc2ccccc2)C(=O)N1)C(=O)N[C@@H](CCCN=C(N)N)C(=O)N1CCC[C@H]1C(=O)N[C@@H](CCCCN)C(=O)N[C@@H](CC(C)C)C(=O)N[C@@H](CCCCN)C(N)=O [listing 1 of 2 here]
[2]
  pKi: 9.89
Cavia porcellus [3]
  pIC50: 9.64
Mu-type opioid receptor
  pKi: 9.77
[4]
  pKi: 7.92

## CC[C@H](C)[C@H](NC(=O)[C@H](CCCN=C(N)N)NC(=O)[C@H](CCCN=C(N)N)NC(=O)[C@@H]1CCNC(=O)C[C@@H](NC(=O)[C@@H](N)Cc2ccc(O)cc2)C(=O)NCC(=O)N[C@@H](Cc2ccccc2)C(=O)N1)C(=O)N[C@@H](CCCN=C(N)N)C(=O)N1CCC[C@@H]1C(=O)N[C@@H](CCCCN)C(=O)N[C@@H](CC(C)C)C(=O)N[C@@H](CCCCN)C(N)=O
[7]
  Ki ratio: kappa/mu/delta

## CC[C@H](C)[C@H](NC(=O)[C@H](CCCN=C(N)N)NC(=O)[C@H](CCCN=C(N)N)NC(=O)[C@H](CC(C)C)NC(=O)[C@H](Cc1ccccc1)NC(=O)CNC(=O)CNC(=O)[C@@H](N)Cc1ccc(O)cc1)C(=O)N[C@@H](CCCN=C(N)N)C(=O)N1CCC[C@H]1C(=O)N[C@@H](CCCCN)C(=O)N[C@@H](CC(C)C)C(=O)N[C@@H](CCCCN)C(N)=O [listing 1 of 2 here]
Cavia porcellus [3]
  pIC50: 9.66

## CC[C@H](C)[C@H](NC(=O)[C@H](CCCN=C(N)N)NC(=O)[C@H](CCCN=C(N)N)NC(=O)[C@@H]1CNC(=O)C[C@@H](NC(=O)[C@@H](N)Cc2ccc(O)cc2)C(=O)NCC(=O)N[C@@H](Cc2ccccc2)C(=O)N1)C(=O)N[C@@H](CCCN=C(N)N)C(=O)N1CCC[C@H]1C(=O)N[C@@H](CCCCN)C(=O)N[C@@H](CC(C)C)C(=O)N[C@@H](CCCCN)C(N)=O [listing 1 of 2 here]
[2]
  pKi: 9.66
Cavia porcellus [3]
  pIC50: 9.80
Mu-type opioid receptor
  pKi: 9.31
[4]
  pKi: 7.99

## CC[C@H](C)[C@H](NC(=O)[C@H](CCCN=C(N)N)NC(=O)[C@H](CCCN=C(N)N)NC(=O)[C@H](CC(C)C)NC(=O)[C@H](Cc1ccccc1)NC(=O)CNC(=O)[C@@H](CC(=O)O)NC(=O)[C@@H](N)Cc1ccc(O)cc1)C(=O)N[C@@H](CCCN=C(N)N)C(=O)N1CCC[C@H]1C(=O)N[C@@H](CCCCN)C(=O)N[C@@H](CC(C)C)C(=O)N[C@@H](CCCCN)C(N)=O [listing 1 of 2 here]
[2]
  pKi: 9.35
Cavia porcellus [3]
  pIC50: 9.34
Mu-type opioid receptor
  pKi: 10.89
[4]
  pKi: 10.36

## CC[C@H](C)[C@H](NC(=O)[C@H](CCCN=C(N)N)NC(=O)[C@H](CCCN=C(N)N)NC(=O)[C@@H]1CCCNC(=O)C[C@@H](NC(=O)[C@@H](N)Cc2ccc(O)cc2)C(=O)NCC(=O)N[C@@H](Cc2ccccc2)C(=O)N1)C(=O)N[C@@H](CCCN=C(N)N)C(=O)N1CCC[C@H]1C(=O)N[C@@H](CCCCN)C(=O)N[C@@H](CC(C)C)C(=O)N[C@@H](CCCCN)C(N)=O
Cavia porcellus [1]
  Relative potency: 55
[2]
  pKi: 9.17
Cavia porcellus [3]
  pIC50: 9.40
Mu-type opioid receptor
  pKi: 9.72
[4]
  pKi: 7.85
[8]
  Ki ratio: mu/kappa/delta

## CC[C@H](C)[C@H](NC(=O)[C@H](CCCN=C(N)N)NC(=O)[C@H](CCCN=C(N)N)NC(=O)[C@H](CC(C)C)NC(=O)[C@H](Cc1ccccc1)NC(=O)CNC(=O)[C@@H](CC(=O)O)NC(=O)[C@@H](N)Cc1ccc(O)cc1)C(=O)N[C@@H](CCCN=C(N)N)C(=O)N1CCC[C@H]1C(=O)N[C@@H](CCCCN)C(=O)N[C@@H](CC(C)C)C(=O)N[C@@H](CCCCN)C(N)=O [listing 2 of 2 here]
Cavia porcellus [1]
  Relative potency: 32

## CC[C@H](C)[C@H](NC(=O)[C@H](CCCN=C(N)N)NC(=O)[C@H](CCCN=C(N)N)NC(=O)[C@@H]1CCNC(=O)C[C@@H](NC(=O)[C@@H](N)Cc2ccc(O)cc2)C(=O)NCC(=O)N[C@@H](Cc2ccccc2)C(=O)N1)C(=O)N[C@@H](CCCN=C(N)N)C(=O)N1CCC[C@H]1C(=O)N[C@@H](CCCCN)C(=O)N[C@@H](CC(C)C)C(=O)N[C@@H](CCCCN)C(N)=O [listing 2 of 2 here]
Cavia porcellus [1]
  Relative potency: 96

## CC[C@H](C)[C@H](NC(=O)[C@H](CCCN=C(N)N)NC(=O)[C@H](CCCN=C(N)N)NC(=O)[C@H](CC(C)C)NC(=O)[C@H](Cc1ccccc1)NC(=O)CNC(=O)CNC(=O)[C@@H](N)Cc1ccc(O)cc1)C(=O)N[C@@H](CCCN=C(N)N)C(=O)N1CCC[C@H]1C(=O)N[C@@H](CCCCN)C(=O)N[C@@H](CC(C)C)C(=O)N[C@@H](CCCCN)C(N)=O [listing 2 of 2 here]
Cavia porcellus [1]
  Relative potency: 100

## CC[C@H](C)[C@H](NC(=O)[C@H](CCCN=C(N)N)NC(=O)[C@H](CCCN=C(N)N)NC(=O)[C@@H]1CNC(=O)C[C@@H](NC(=O)[C@@H](N)Cc2ccc(O)cc2)C(=O)NCC(=O)N[C@@H](Cc2ccccc2)C(=O)N1)C(=O)N[C@@H](CCCN=C(N)N)C(=O)N1CCC[C@H]1C(=O)N[C@@H](CCCCN)C(=O)N[C@@H](CC(C)C)C(=O)N[C@@H](CCCCN)C(N)=O [listing 2 of 2 here]
Cavia porcellus [1]
  Relative potency: 138
